From ChEMBL document CHEMBL4152346, “Sulfonamido-2-arylbenzoxazole GroEL/ES Inhibitors as Potent Antibacterials against Methicillin-Resistant Staphylococcus aureus (MRSA)” (J Med Chem, 2018)
Activity calls are given as the source filed them. The rule behind the calls is not given here.

What was measured:
Format in all cases: functional, organism-based
Enterobacter cloacae = test: Antibacterial activity against Enterobacter cloacae subsp. cloacae ATCC 13047 after 6 to 8 hrs
Outline: (§1)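 Stagnant liquid-culture proliferation assay at 37°C in broth cation-adjusted with 25 mg/L Ca²⁺ and 12.5 mg/L Mg²⁺, with compounds stamped into the wells. […] OD600 turbidity was read at 6–8 h (K. pneumoniae, E. cloacae, P. aeruginosa) or 24 h (A. baumannii). EC50 came from non-linear regression, averaged in log form over replicates.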

Klebsiella pneumoniae = test: Antibacterial activity against Klebsiella pneumoniae ATCC 13883 after 6 to 8 hrs; outline: as §1
Acinetobacter baumannii = test: Antibacterial activity against Acinetobacter baumannii ATCC 19606 after 24 hrs; conditions: ATCC 19606 = CIP 70.34 = JCM 6841; outline: as §1
Pseudomonas aeruginosa = test: Antibacterial activity against Pseudomonas aeruginosa ATCC 10145 after 6 to 8 hrs; outline: as §1

Structure (SMILES)	Activity (Enterobacter cloacae)	Activity (Klebsiella pneumoniae)	Activity (Acinetobacter baumannii)	Activity (Pseudomonas aeruginosa)
O=S(=O)(Nc1ccc(-c2nc3cc(NS(=O)(=O)c4ccc(F)cc4)ccc3o2)cc1)c1ccc(F)cc1	inactive	inactive	inactive	inactive
N#Cc1ccccc1S(=O)(=O)Nc1ccc(-c2nc3cc(NS(=O)(=O)c4ccccc4C#N)ccc3o2)cc1	inactive	inactive	inactive	inactive
COC(=O)c1ccccc1S(=O)(=O)Nc1ccc(-c2nc3cc(NS(=O)(=O)c4ccccc4C(=O)OC)ccc3o2)cc1	inactive	inactive	inactive	inactive
O=S(=O)(Nc1ccc(-c2nc3cc(NS(=O)(=O)c4cccc(Br)c4)ccc3o2)cc1)c1cccc(Br)c1	inactive	inactive	inactive	inactive
O=S(=O)(Nc1ccc(-c2nc3cc(NS(=O)(=O)c4cccc5nonc45)ccc3o2)cc1)c1cccc2nonc12	inactive	inactive	inactive	inactive
O=S(=O)(Nc1ccc(-c2nc3cc(NS(=O)(=O)c4ccc5nsnc5c4)ccc3o2)cc1)c1ccc2nsnc2c1	inactive	inactive	inactive	inactive
O=S(=O)(Nc1ccc(-c2nc3cc(NS(=O)(=O)c4ccccc4O)ccc3o2)cc1)c1ccccc1O	inactive	inactive	inactive	inactive
O=S(=O)(Nc1ccc(-c2nc3cc(NS(=O)(=O)c4cccc(Cl)c4)ccc3o2)cc1)c1cccc(Cl)c1	inactive	inactive	inactive	inactive
COc1ccccc1S(=O)(=O)Nc1ccc(-c2nc3cc(NS(=O)(=O)c4ccccc4OC)ccc3o2)cc1	inactive	inactive	inactive	inactive
O=c1ccc2cc(S(=O)(=O)Nc3ccc(-c4nc5cc(NS(=O)(=O)c6ccc7oc(=O)ccc7c6)ccc5o4)cc3)ccc2o1	inactive	inactive	inactive	inactive
O=S(=O)(Nc1ccc(-c2nc3cc(NS(=O)(=O)c4cccc5nsnc45)ccc3o2)cc1)c1cccc2nsnc12	inactive	inactive	inactive	inactive
Cc1ccc(S(=O)(=O)Nc2ccc(-c3nc4cc(NS(=O)(=O)c5ccc(C)cc5)ccc4o3)cc2)cc1	inactive	inactive	inactive	inactive
O=S(=O)(Nc1ccc(-c2nc3cc(NS(=O)(=O)c4ccc5ccccc5c4)ccc3o2)cc1)c1ccc2ccccc2c1	inactive	inactive	inactive	inactive
Cc1ccc(S(=O)(=O)Nc2ccc(-c3nc4ccc(NS(=O)(=O)c5ccc(C)cc5)cc4[nH]3)cc2)cc1	inactive	inactive	inactive	inactive
O=S(=O)(Nc1ccc(-c2nc3cc(NS(=O)(=O)c4ccc(O)cc4)ccc3o2)cc1)c1ccc(O)cc1	Active	Active	Active	Active
CCCS(=O)(=O)Nc1ccc(-c2nc3cc(NS(=O)(=O)CCC)ccc3o2)cc1	inactive	inactive	inactive	inactive
O=S(=O)(Nc1ccc(-c2nc3cc(NS(=O)(=O)C(F)(F)F)ccc3o2)cc1)C(F)(F)F	inactive	inactive	inactive	inactive
O=S(=O)(Nc1ccc(-c2nc3cc(NS(=O)(=O)c4ccccc4)ccc3o2)cc1)c1ccccc1	inactive	inactive	inactive	inactive
O=S(=O)(Nc1ccc(-c2nc3cc(NS(=O)(=O)c4cccc5ccccc45)ccc3o2)cc1)c1cccc2ccccc12	inactive	inactive	inactive	inactive
Nc1cccc(S(=O)(=O)Nc2ccc(-c3nc4cc(NS(=O)(=O)c5cccc(N)c5)ccc4o3)cc2)c1	inactive	inactive	inactive	inactive
O=S(=O)(Nc1ccc(-c2nc3cc(NS(=O)(=O)c4ccccc4C(F)(F)F)ccc3o2)cc1)c1ccccc1C(F)(F)F	inactive	inactive	inactive	inactive

Structure (SMILES)	Activity (Enterobacter cloacae)	Activity (Klebsiella pneumoniae)	Activity (Acinetobacter baumannii)	Activity (Pseudomonas aeruginosa)
Nc1ccc(S(=O)(=O)Nc2ccc(-c3nc4cc(NS(=O)(=O)c5ccc(N)cc5)ccc4o3)cc2)cc1	inactive	inactive	inactive	inactive
O=S(=O)(Nc1ccc(-c2nc3cc(NS(=O)(=O)c4cccc(F)c4)ccc3o2)cc1)c1cccc(F)c1	inactive	inactive	inactive	inactive
O=[N+]([O-])c1cccc(S(=O)(=O)Nc2ccc(-c3nc4cc(NS(=O)(=O)c5cccc([N+](=O)[O-])c5)ccc4o3)cc2)c1	inactive	inactive	inactive	inactive
N#Cc1cccc(S(=O)(=O)Nc2ccc(-c3nc4cc(NS(=O)(=O)c5cccc(C#N)c5)ccc4o3)cc2)c1	inactive	inactive	inactive	inactive
O=S(=O)(Nc1ccc(-c2nc3cc(NS(=O)(=O)c4cccs4)ccc3o2)cc1)c1cccs1	inactive	inactive	inactive	inactive
COC(=O)c1ccc(S(=O)(=O)Nc2ccc(-c3nc4cc(NS(=O)(=O)c5ccc(C(=O)OC)cc5)ccc4o3)cc2)cc1	inactive	inactive	inactive	inactive
O=[N+]([O-])c1ccccc1S(=O)(=O)Nc1ccc(-c2nc3cc(NS(=O)(=O)c4ccccc4[N+](=O)[O-])ccc3o2)cc1	inactive	inactive	inactive	inactive
O=C(O)c1cccc(S(=O)(=O)Nc2ccc(-c3nc4cc(NS(=O)(=O)c5cccc(C(=O)O)c5)ccc4o3)cc2)c1	inactive	inactive	inactive	inactive
COc1cccc(S(=O)(=O)Nc2ccc(-c3nc4cc(NS(=O)(=O)c5cccc(OC)c5)ccc4o3)cc2)c1	inactive	inactive	inactive	inactive
CS(=O)(=O)Nc1ccc(-c2nc3cc(NS(C)(=O)=O)ccc3o2)cc1	inactive	inactive	inactive	inactive
O=S(=O)(Nc1ccc(-c2nc3cc(NS(=O)(=O)c4cccc(O)c4)ccc3o2)cc1)c1cccc(O)c1	inactive	inactive	inactive	inactive
Nc1ccccc1S(=O)(=O)Nc1ccc(-c2nc3cc(NS(=O)(=O)c4ccccc4N)ccc3o2)cc1	inactive	inactive	inactive	inactive
Cc1ccccc1S(=O)(=O)Nc1ccc(-c2nc3cc(NS(=O)(=O)c4ccccc4C)ccc3o2)cc1	inactive	inactive	inactive	inactive
O=S(=O)(Cc1ccccc1)Nc1ccc(-c2nc3cc(NS(=O)(=O)Cc4ccccc4)ccc3o2)cc1	inactive	inactive	inactive	inactive
O=C(O)c1ccc(S(=O)(=O)Nc2ccc(-c3nc4cc(NS(=O)(=O)c5ccc(C(=O)O)cc5)ccc4o3)cc2)cc1	inactive	inactive	inactive	inactive
O=S(=O)(Nc1ccc(-c2nc3cc(NS(=O)(=O)c4ccccc4Cl)ccc3o2)cc1)c1ccccc1Cl	inactive	inactive	inactive	inactive
O=S(=O)(Nc1ccc2oc(-c3ccc(NS(=O)(=O)c4ccc5ncsc5c4)cc3)nc2c1)c1ccc2scnc2c1	inactive	inactive	inactive	inactive
O=S(=O)(Nc1ccc(-c2nc3cc(NS(=O)(=O)c4ccc(Br)cc4)ccc3o2)cc1)c1ccc(Br)cc1	inactive	inactive	inactive	inactive
COC(=O)c1cccc(S(=O)(=O)Nc2ccc(-c3nc4cc(NS(=O)(=O)c5cccc(C(=O)OC)c5)ccc4o3)cc2)c1	inactive	inactive	inactive	inactive
O=C(O)c1ccccc1S(=O)(=O)Nc1ccc(-c2nc3cc(NS(=O)(=O)c4ccccc4C(=O)O)ccc3o2)cc1	inactive	inactive	inactive	inactive
